These results are taken from ChEMBL document CHEMBL1122368, “Synthesis and antihypertensive activity of some new quinazoline derivatives” (1983).

The first test relates to Rattus norvegicus. The experiment in a line: Hypotensive activity in anesthetized rats, dose that produced a 30% fall in mean blood pressure after 30 minutes. It is filed as functional. In short, it runs like this: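 Normotensive rats under urethane anaesthesia, arterial pressure recorded, femoral vein cannulated. Dosing iv in rising doses (0.01, 0.1, 1, 10 μmol/kg) at 30-min intervals, 1 mL/kg over 2 min; solvent controls; colonic temperature 38.0 ± 0.3 °C. Fall in pressure read 30 min after injection. ED30 is the dose (μmol/kg) giving a 30% fall in mean blood pressure.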
In turn, `COc1cc2nc(N3CCC(C(C)O)CC3)nc(N)c2cc1OC.Cl` (stereo unspecified) showed an ED30 of 0.7 µM/kg. Regarding `COc1cc2nc(N3CCCC(C(=O)N4CCCC4)C3)nc(N)c2cc1OC.Cl` (stereo in doubt; 6ii), the ED30 is 15 µM/kg. The same measure, in the same setting: in the case of `COc1cc2nc(N3CCC(C(O)C4CCCC4)CC3)nc(N)c2cc1OC.Cl` (stereo unspecified) it was 0.7 µM/kg. Still for that read-out and setting: in the case of `CCOC(=O)C1CCN(c2nc(N)c3cc(OC)c(OC)cc3n2)CC1.Cl` it was 30 µM/kg; in that of `COc1cc2nc(N3CCC(C(=O)NC(C)(C)C)CC3)nc(N)c2cc1OC.Cl`, 1 µM/kg; in that of `CCOC(=O)C1CCCN(c2nc(N)c3cc(OC)c(OC)cc3n2)C1.Cl` (stereo in doubt; 6c), 20 µM/kg. Compound `COc1cc2nc(N3CCC(Cc4ccccc4)CC3)nc(N)c2cc1OC.Cl` showed an ED30 of 0.07 µM/kg. As for `COc1cc2nc(N3CCC(C(=O)N4C(C)CCCC4C)CC3)nc(N)c2cc1OC.Cl` (stereo unspecified), the ED30 came to 0.2 µM/kg. `COc1cc2nc(N3CCC(C(=O)c4cccs4)CC3)nc(N)c2cc1OC.Cl` had an ED30 of 6 µM/kg. Turning to `COc1cc2nc(N3CCC(C(=O)OCC(C)(C)C)CC3)nc(N)c2cc1OC.Cl`, the ED30 is 2 µM/kg. As to `COc1cc2nc(N3CCC(C(N)=O)CC3)nc(N)c2cc1OC.Cl`, the ED30 is 0.8 µM/kg. Same read-out and setting: with `COc1cc2nc(N3CCC(C(=O)N4C(C)CCC4C)CC3)nc(N)c2cc1OC.Cl` (stereo unspecified) the figure was 0.2 µM/kg.

The test system of another test is Rattus norvegicus. The experiment in a line: Hypotensive activity in anesthetized rats, dose that produced a 30% fall in mean blood pressure. Type of test: functional. In short, it runs like this: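 Normotensive rats under urethane anaesthesia, arterial pressure recorded, femoral vein cannulated. Dosing iv in rising doses (0.01, 0.1, 1, 10 μmol/kg) at 30-min intervals, 1 mL/kg over 2 min; solvent-treated controls. Colonic temperature held at 38.0 ± 0.3 °C. Effect read at its maximum, 1–5 min after injection. ED30 is the dose (μmol/kg) giving a 30% fall in mean blood pressure.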
For the compound `CCOC(=O)C1CCCN(c2nc(N)c3cc(OC)c(OC)cc3n2)C1.Cl` (stereo in doubt; 6cc), the ED30 was 0.2 µM/kg. Still for that read-out and setting: with `COc1cc2nc(N3CCC(C(C)O)CC3)nc(N)c2cc1OC.Cl` (stereo unspecified) the figure was 0.5 µM/kg; with `COc1cc2nc(N3CCCC(C(=O)N4CCCC4)C3)nc(N)c2cc1OC.Cl` (stereo in doubt; 6ii), 10 µM/kg.

`COc1cc2nc(N3CCC(C)CC3)nc(N)c2cc1OC.Cl` yielded an ED30 of 0.08 µM/kg. In turn, `COc1cc2nc(N3CCC(C(O)C4CCCC4)CC3)nc(N)c2cc1OC.Cl` (stereo unspecified) gave an ED30 of 0.1 µM/kg.

`CCOC(=O)C1CCN(c2nc(N)c3cc(OC)c(OC)cc3n2)CC1.Cl` showed an ED30 of 0.3 µM/kg. `COc1cc2nc(N3CCC(C(=O)NC(C)(C)C)CC3)nc(N)c2cc1OC.Cl` gave an ED30 of 0.08 µM/kg. Compound `CCOC(=O)C1CCCN(c2nc(N)c3cc(OC)c(OC)cc3n2)C1.Cl` (stereo in doubt; 6c) showed an ED30 of 0.8 µM/kg. Take `COc1cc2nc(N3CCC(Cc4ccccc4)CC3)nc(N)c2cc1OC.Cl`: the ED30 was 0.06 µM/kg.

The compound `COc1cc2nc(N3CCC(C(=O)N4C(C)CCCC4C)CC3)nc(N)c2cc1OC.Cl` (stereo unspecified) returned an ED30 of 0.08 µM/kg. Turning to `COc1cc2nc(N3CCC(C(=O)c4cccs4)CC3)nc(N)c2cc1OC.Cl`, the ED30 was 0.2 µM/kg. On to `COc1cc2nc(N3CCC(C(=O)OCC(C)(C)C)CC3)nc(N)c2cc1OC.Cl`, for which the ED30 came to 0.03 µM/kg.

`COc1cc2nc(N3CCC(C(N)=O)CC3)nc(N)c2cc1OC.Cl` registered an ED30 of 0.1 µM/kg. Take `COc1cc2nc(N3CCC(C(=O)N4C(C)CCC4C)CC3)nc(N)c2cc1OC.Cl` (stereo unspecified): the ED30 turned out to be 0.08 µM/kg.
